The subject of test [1] is Escherichia coli. The test is described as follows: Induction of Escherichia coli XL1 blue pUC18 DNA cleavage assessed as conversion of supercoiled DNA to relaxed circular DNA at 2 mM after 90 mins by agarose gel electrophoresis. Summed up:
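Supercoiled pUC18 (262 ng, from E. coli XL1 blue) incubated with 2 mM compound in 20 μL of 40 mM bicarbonate buffer pH 8.4 at 37 °C for 90 min. Reaction stopped with loading buffer. Analyzed on 1% agarose in TAE pH 8.24 at 80 V and stained with ethidium bromide (0.5 µg/mL).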

For test [2], the system named is DNA. The test is described as follows: Binding affinity to calf thymus DNA at 20 to 80 uM after 1.5 hrs by UV-vis spectrophotometric analysis. In kind it is nucleic-acid assay. Conditions: Bos taurus. Summed up: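 UV–Vis spectra (200–800 nm, 1 cm cells) of compound at 20, 40, 60 or 80 μM, with or without 0.12 mM CT-DNA. CT-DNA was dissolved in 10 mM Tris-HCl pH 7.9. Mixtures were in 40 mM bicarbonate buffer pH 8.4, incubated 1.5 h at 37 °C with occasional vortexing.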

Test [3] deals with Radical scavenging activity. The test is described as follows: Antioxidant activity assessed as DPPH radical scavenging activity after 30 mins by spectrophotometric analysis. The format is functional. Summed up:
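Test solutions at 8–1000 μM in methanol mixed 1:1 by volume with 200 μM DPPH in methanol, kept 30 min in the dark at room temperature. Absorbance read at 517 nm against blanks without DPPH. Percent scavenging = (A_DPPH − A_sample)/A_DPPH × 100. IC50 (concentration halving DPPH absorbance) read from a plot of % versus concentration. Ascorbic acid and BHT used as standards.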

Test [4] deals with HeLa. The test is described as follows: Induction of apoptosis in human HeLa cells at IC90 after 24 hrs by propidium iodide staining-based FACS flow cytometric analysis in presence of caspase-9 inhibitor Z-LEHD-FMK. In kind it is functional, cell-based.
Test [5] concerns HeLa. The test is described as follows: Induction of apoptosis in human HeLa cells at IC90 after 24 hrs by propidium iodide staining-based FACS flow cytometric analysis in presence of caspase-8 inhibitor Z-IETD-FMK. In kind it is functional, cell-based.
Test [6] relates to HeLa. The test is described as follows: Induction of apoptosis in human HeLa cells at IC90 after 24 hrs by propidium iodide staining-based FACS flow cytometric analysis in presence of caspase-3 inhibitor Z-DEVD-FMK. In kind it is functional, cell-based.
Test [7] relates to HeLa. The test is described as follows: Cell cycle arrest in human HeLa cells assessed as accumulation at subG1 phase after 24 hrs by propidium iodide staining-based FACS flow cytometric analysis. The format is functional.
The test system of test [8] is HeLa. The test is described as follows: Cell cycle arrest in human HeLa cells assessed as accumulation at G2/M phase at 2 times IC50 after 24 hrs by propidium iodide staining-based FACS flow cytometric analysis (reference value: 21.66%). In kind it is functional.
Test [9] relates to HeLa. The test is described as follows: Cell cycle arrest in human HeLa cells assessed as accumulation at S phase at 2 times IC50 after 24 hrs by propidium iodide staining-based FACS flow cytometric analysis (reference value: 16.22%). In kind it is functional.
Test [10] relates to HeLa. The test is described as follows: Cell cycle arrest in human HeLa cells assessed as accumulation at G1 phase at 2 times IC50 after 24 hrs by propidium iodide staining-based FACS flow cytometric analysis (reference value: 51.97%). In kind it is functional.
The test system of test [11] is HeLa. The test is described as follows: Cell cycle arrest in human HeLa cells assessed as accumulation at subG1 phase at 2 times IC50 after 24 hrs by propidium iodide staining-based FACS flow cytometric analysis (reference value: 9.10%). The format is functional.
In test [12] the test system is HeLa. The test is described as follows: Cell cycle arrest in human HeLa cells assessed as accumulation at G2/M phase at IC50 after 24 hrs by propidium iodide staining-based FACS flow cytometric analysis (reference value: 21.66%). In kind it is functional.
Test [13] has as its system HeLa. The test is described as follows: Cell cycle arrest in human HeLa cells assessed as accumulation at S phase at IC50 after 24 hrs by propidium iodide staining-based FACS flow cytometric analysis (reference value: 16.22%). In kind it is functional.
Test [14] concerns HeLa. The test is described as follows: Cell cycle arrest in human HeLa cells assessed as accumulation at G1 phase at IC50 after 24 hrs by propidium iodide staining-based FACS flow cytometric analysis (reference value: 51.97%). In kind it is functional.
Test [15] has as its system HeLa. The test is described as follows: Cell cycle arrest in human HeLa cells assessed as accumulation at subG1 phase at IC50 after 24 hrs by propidium iodide staining-based FACS flow cytometric analysis (reference value: 9.10%). The format is functional.
The subject of test [16] is MRC5. The test is described as follows: Cytotoxicity against human MRC5 cells after 72 hrs by MTT assay. The format is cell-based. Conditions: MRC5, 72 h. An outline of the steps:
(§1)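 Cells seeded in 96-well plates: HeLa 2000, MDA-MB-361 7000, MDA-MB-453 3000, K562, A549 and MRC-5 5000 per well. Compounds added at 5–100 μM (final), DMSO ≤0.5%, in RPMI-1640 with 10% FBS. Added after 24 h, except K562 at 2 h after seeding. Exposure 72 h, then MTT 4 h at 37 °C, SDS solubilization, A570 read. IC50 is the mean ± SD of three independent experiments.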

Test [17] has as its system A549. The test is described as follows: Cytotoxicity against human A549 cells after 72 hrs by MTT assay. In kind it is functional, cell-based. Conditions: A549, 72 h. An outline of the steps:
as §1

Test [18] relates to K562. The test is described as follows: Cytotoxicity against human K562 cells after 72 hrs by MTT assay. The format is functional, cell-based. The conditions noted are these: K562, 72 h. An outline of the steps: as §1
In test [19] the test system is MDA-MB-361. The test is described as follows: Cytotoxicity against human MDA-MB-361 cells after 72 hrs by MTT assay. The format is functional, cell-based. Conditions: MDA-MB-361, 72 h. Summed up: as §1
The subject of test [20] is MDA-MB-453. The test is described as follows: Cytotoxicity against human MDA-MB-453 cells after 72 hrs by MTT assay. The format is functional, cell-based. The conditions noted are these: MDA-MB-453, 72 h. Summed up: as §1
Test [21] concerns HeLa. The test is described as follows: Cytotoxicity against human HeLa cells after 72 hrs by MTT assay. The format is functional, cell-based. An outline of the steps: as §1
The subject of test [22] is Escherichia coli. The test is described as follows: Induction of Escherichia coli XL1 blue pUC18 DNA cleavage assessed as conversion of supercoiled DNA to relaxed circular DNA at 1:2 compound to iron molar ratio after 90 mins by agarose gel electrophoresis in presence of Fe3+. Summed up: (§2)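 AQ-thiosemicarbazone (4 μL of 10 mM) preincubated 60 min at 37 °C in bicarbonate buffer with 2 μL of FeSO₄ or FeCl₃ (20 mM or 40 mM stock). pUC18 (2 μL) then added and incubated a further 90 min. Products run on 1% agarose in TAE at 80 V and stained with ethidium bromide (0.5 µg/mL).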

Test [23] relates to Escherichia coli. The test is described as follows: Induction of Escherichia coli XL1 blue pUC18 DNA cleavage assessed as conversion of supercoiled DNA to relaxed circular DNA at 1:1 compound to iron molar ratio after 90 mins by agarose gel electrophoresis in presence of Fe3+. Summed up:
as §2

The subject of test [24] is Escherichia coli. The test is described as follows: Induction of Escherichia coli XL1 blue pUC18 DNA cleavage assessed as conversion of supercoiled DNA to relaxed circular DNA at 1:2 compound to iron molar ratio after 90 mins by agarose gel electrophoresis in presence of Fe2+. Summed up:
as §2

In test [25] the test system is Escherichia coli. The test is described as follows: Induction of Escherichia coli XL1 blue pUC18 DNA cleavage assessed as conversion of supercoiled DNA to relaxed circular DNA at 1:1 compound to iron molar ratio after 90 mins by agarose gel electrophoresis in presence of Fe2+. An outline of the steps:
as §2

The subject of test [26] is DNA. The test is described as follows: Binding affinity to calf thymus DNA after 1.5 hrs by spectroscopic titration. The conditions noted are these: Bos taurus. In kind it is nucleic-acid assay. Summed up:
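Absorbance titration in 40 mM bicarbonate buffer pH 8.4. Compound held fixed at 40 μM, CT-DNA varied at (0.2–1.6) × 10⁻⁴ M. Mixtures incubated 1.5 h at 37 °C, then UV–Vis spectra recorded from 200 to 800 nm. K_B taken from a plot of [DNA]/(εA − εF) versus [DNA].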

Calls of active or inactive are those of the source. The rule behind the calls is not given here.

For the compound `CCOC(=O)/C(CC(=O)c1cccc2c1C(=O)c1ccccc1C2=O)=N\NC(=S)NCc1cccs1`, the outcome in [1] was inactive. Moreover, the outcome in test [2], in [4], in test [5] and in [6] was Active. Further, the IC50 was 66.5 µM in test [3]; 24.4 µM in [16]; 12.9 µM in test [17]; 2.8 µM in [18]; 25.4 µM in [19]; 13.5 µM in test [20]. In test [21], inhibition was half-maximal at 8.25 µM (IC50). Moreover, the Activity entry in test [7] is “Dose-dependent effect”; in [8], 3.79%; in [9], 13.79%; in [10], 40.07%; in test [11], 36.27%; in test [12] it was 15.34%. In addition, the Activity in test [13] came to 20.62%; in test [14] it was 32.36%; in [15], 28.61%.
`CCCCCCNC(=S)N/N=C(/CC(=O)c1cccc2c1C(=O)c1ccccc1C2=O)C(=O)OCC`: the result in [22], in test [23], in test [25] and in test [1] was inactive. The result in [24], in [2], in test [4], in test [5] and in test [6] was Active. Besides, the IC50 in test [3] was 26.1 µM; in test [16], 42.1 µM; in [17], 43.6 µM; in test [18] it was 5.86 µM; in test [19], 4.45 µM; in test [20], 19.6 µM. The compound also displayed an IC50 in [21] of 7.66 µM. Besides, the Activity entry in test [7] was “Dose-dependent effect”; in [8], 3.84%; in test [9], 17.17%; in [10] it was 36.66%; in [11] it was 37.32%; in [12] it was 19.83%. Further, the results for the Activity in test [13], in test [14] and in [15] were 14.62%, 37.89% and 25.02%, respectively.
On to `CCOC(=O)/C(CC(=O)c1cccc2c1C(=O)c1ccccc1C2=O)=N\NC(=S)Nc1ccccc1`, for which the result in test [1] was inactive. Also, the Kb in test [26] was determined as 9.3 ×10⁹ /M. For the same compound, the result in test [2], in [4], in [5] and in test [6] was Active. Further, the IC50 came out at 26.2 µM in test [3]; 11.8 µM in test [16]; 9.89 µM in test [17]; 3.59 µM in [18]; 6.61 µM in test [19]; 6.91 µM in [20]. In [21], this compound showed an IC50 of 8.19 µM. Moreover, the Activity result in [7] is “Dose-dependent effect”; in [8], 7.61%; in [9], 19.4%; in [10], 44.72%; in test [11] it was 23.74%; in test [12] it was 24.11%. In addition, the Activity in [13] stood at 17.82%; in test [14] it was 44.66%; in test [15] it was 11.21%.

Values taken from ChEMBL document CHEMBL2390837, “Synthesis, cytotoxic activity and DNA-interaction studies of novel anthraquinone-thiosemicarbazones with tautomerizable methylene group” (Eur J Med Chem, 2013).
